# Experimental data published in ChEMBL document CHEMBL1134642, “Dicationic bis(9-methylphenazine-1-carboxamides): relationships between biological activity and linker chain structure for a series of potent topoisomerase targeted anticancer drugs” (J Med Chem, 2001).
# What was measured:
# [1] = Ratio of IC50 values obtained from Jurkat lines, (JLa /JLc); type: functional, Homo sapiens
# Summary of the method: (§1)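 Murine P388 leukemia, Lewis lung carcinoma (LL), and human Jurkat leukemia (JLC) cells, plus amsacrine- and doxorubicin-resistant Jurkat derivatives (JLA, JLD), were grown with drug. Seeding per well was 4.5×10^3 (P388), 10^3 (LL) and 3.75×10^3 (Jurkat). Exposure was 3 days (P388) or 4 days (others). Growth was read by [3H]TdR uptake (P388) or sulforhodamine assay. IC50 is the drug concentration (nM) halving cell number versus controls. Ratios are JLA/JLC and JLD/JLC IC50. Independent assays were run in duplicate.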
# [2] = tested on: Lewis lung carcinoma cell line; assay: Inhibitory concentration required to reduce cell number to 50% of control cultures in LL(Lewis lung carcinoma cell line); type: functional, cell-based; settings: Mus musculus; summary of the method: as §1
# P388 = assay: Inhibitory concentration required to reduce cell number to 50% of control cultures in P388 (murine leukemia cell line); type: functional, cell-based; settings: Mus musculus; summary of the method: as §1
# [3] = Ratio of IC50 values obtained from Jurkat lines, (JLd /JLc); type: functional, Homo sapiens; summary of the method: as §1
# [4] = Inhibitory concentration required to reduce cell number to 50% of control cultures in JLc(Jurkat human leukemia); type: functional; summary of the method: as §1
# CAKI-1 = assay: Inhibitory concentration required to reduce cell growth to 50% of control cultures in the CAK1 human cell line; type: functional
# HCT-116 = assay: Inhibitory concentration required to reduce cell growth to 50% of control cultures in the HTC116 human cell line; type: functional
# [5] = (§2) Average GI50 value for the drug over the whole cell line panel; type: functional
# MCF7 = assay: Inhibitory concentration required to reduce cell growth to 50% of control cultures in the MCF-7 human cell line; type: functional
# [6] = Inhibitory concentration required to reduce cell growth to 50% of control cultures in the NCI-ADR human cell line; type: functional; settings: NCI/ADR-RES
# HT-29 [7] = assay: Inhibitory concentration required to reduce cell growth to 50% of control cultures in the HT-29 human cell line; type: functional
# SK-OV-3 = assay: Inhibitory concentration required to reduce cell growth to 50% of control cultures in the SKOV3 human cell line; type: functional
# [8] = tested on: Lewis lung carcinoma cell line; assay: Inhibitory concentration required to reduce cell number to 50% of control cultures in LL (Lewis lung carcinoma cell line); type: functional, cell-based; settings: Mus musculus; summary of the method: as §1
# MOLT-4 = assay: Inhibitory concentration of the drug resulting in inhibition of cell growth to 50% of controls in MOLT-4 (human leukemia); type: functional, cell-based
# [9] = Ratio of IC50 values obtained from D3F-C10 and D3F cell lines; type: functional
# [10] = Concentration of the drug to reduce cell number to 50% of controls in AuxB1 cell line; type: functional, cell-based
# HT-29 [11] = assay: Inhibitory concentration of the drug resulting in inhibition of cell growth to 50% of controls in HT-29 (human colon); type: functional, cell-based
# U-937 = assay: Inhibitory concentration of the drug resulting in inhibition of cell growth to 50% of controls in U937 (human leukemia); type: functional, cell-based
# D3F = assay: Concentration of the drug to reduce cell number to 50% of controls in D3F cell line; type: functional, cell-based
# Whole cell line panel = assay: as §2; type: functional
# [12] = Ratio of IC50 values obtained from CHrC5 and AuxB1 cell lines; type: functional
# Mus musculus [13] = assay: In vivo activity in colon 38 model for tumor growth delay after i.p. administration of 13.3 mg/kg in C57/B1 mice; type: functional; settings: route intraperitoneal
# Summary of the method: (§3)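 Treatment started at about 4 mm diameter, with 5 mice per group. Hydrochloride salts in distilled water were given intraperitoneally at 0.01 mL/g, q4d × 3. Calliper measurements were taken three times weekly; volume = 0.52·a²·b. Growth delay is the time for mean tumour volume to reach 4-fold pretreatment volume.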
# Mus musculus [14] = assay: In vivo activity in colon 38 model for tumor growth delay after i.p. administration of 8.9 mg/kg in C57/B1 mice; type: functional; settings: route intraperitoneal; summary of the method: as §3
# Mus musculus [15] = assay: In vivo activity in colon 38 model for tumor growth delay after i.p. administration of 20 mg/kg in C57/B1 mice; type: functional; settings: route intraperitoneal; summary of the method: as §3
# Mus musculus [16] = assay: In vivo activity in HT-29 model for tumor growth delay after i.p. administration of 13.3 mg/kg in nude mice; settings: route intraperitoneal
# Mus musculus [17] = assay: In vivo activity in HT-29 model for tumor growth delay after i.p. administration of 20 mg/kg in nude mice; settings: route intraperitoneal
# Mus musculus [18] = assay: In vivo activity in colon 38 model for tumor growth delay after i.p. administration of 30 mg/kg in C57/B1 mice; type: functional; settings: route intraperitoneal; summary of the method: as §3
IC50 [2] [nM],IC50 (P388) [nM],IC50 [4] [nM],Compound,Ratio [1],Ratio [3],further results
0.3,1.6,0.08,Cc1cccc2nc3cccc(C(=O)NCCN(C)CCCN(C)CCNC(=O)c4cccc5nc6cccc(C)c6nc45)c3nc12,0.4,0.8,GI50 (CAKI-1): < 0.1 nM; GI50 (HCT-116): < 0.1 nM; GI50 [5]: 0.29 nM; GI50 (MCF7): < 10 nM; GI50 [6]: < 0.1 nM; GI50 (HT-29 [7]): < 10 nM; GI50 (SK-OV-3): < 0.0001 µM
39,18,207,Cc1cccc2nc3cccc(C(=O)NCCN(C)C)c3nc12,1.1,1.1,
5.6,,46,Cc1cccc2cc3cccc(C(=O)NCCN(C)C)c3nc12,4.6,4.8,
,,5.6,Cc1cccc2nc3cccc(C(=O)NCCCN(C)CCCNC(=O)c4cccc5nc6cccc(C)c6nc45)c3nc12,0.6,0.6,GI50 (CAKI-1): < 10 nM; IC50 [8]: 3.3 nM; IC50 (MOLT-4): 0.35 nM; Ratio [9]: 0.57; IC50 [10]: 0.57 nM; IC50 (HT-29 [11]): 1.5 nM; IC50 (U-937): 6.9 nM; GI50 (HCT-116): < 10 nM; IC50 (D3F): 2.9 nM; GI50 (Whole cell line panel): 20 nM; GI50 (MCF7): < 10 nM; GI50 [6]: 19 nM; Ratio [12]: 31.3; GI50 (HT-29 [7]): < 10 nM; GI50 (SK-OV-3): 0.22 µM
48,170,16,CCN(CCNC(=O)c1cccc2nc3cccc(C)c3nc12)CCN(CC)CCNC(=O)c1cccc2nc3cccc(C)c3nc12,0.6,0.7,
20,33,5.3,Cc1cccc2nc3cccc(C(=O)NCCN(C)CCN(C)CCNC(=O)c4cccc5nc6cccc(C)c6nc45)c3nc12,0.4,0.6,

# More lines, now with the values behind:
Compound,IC50 [2] [nM],IC50 (P388) [nM],IC50 [4] [nM],Ratio [1],Ratio [3],further results
Cc1cccc2nc3cccc(C(=O)NCCCNCCCNCCCNC(=O)c4cccc5nc6cccc(C)c6nc45)c3nc12,31,430,1.3,0.5,1,
Cc1cccc2nc3cccc(C(=O)NCCCNCCCCNCCCNC(=O)c4cccc5nc6cccc(C)c6nc45)c3nc12,112,880,8.7,0.2,1.2,GI50 (CAKI-1): 8280 nM; GI50 (HCT-116): 335 nM; GI50 [5]: 2000 nM; GI50 (MCF7): 74 nM; GI50 [6]: 906 nM; GI50 (HT-29 [7]): 366 nM; GI50 (SK-OV-3): 13.6 µM
Cc1cccc2nc3cccc(C(=O)NCCNCCCNCCNC(=O)c4cccc5nc6cccc(C)c6nc45)c3nc12,1.2,7.4,0.24,0.7,0.6,
Cc1cccc2nc3cccc(C(=O)NCCCN4CCN(CCCNC(=O)c5cccc6nc7cccc(C)c7nc56)CC4)c3nc12,0.46,48,1.3,0.8,0.7,
Cc1cccc2nc3cccc(C(=O)NCCCCNCCCCNCCCCNC(=O)c4cccc5nc6cccc(C)c6nc45)c3nc12,290,890,67,0.3,0.9,
CCCN(CCNC(=O)c1cccc2nc3cccc(C)c3nc12)CCN(CCC)CCNC(=O)c1cccc2nc3cccc(C)c3nc12,120,250,46,0.5,0.8,
Cc1cccc2nc3cccc(C(=O)NCCNCCNCCNC(=O)c4cccc5nc6cccc(C)c6nc45)c3nc12,2.8,21,0.18,0.5,0.9,Growth delay (Mus musculus [13]): 4 days; GI50 (CAKI-1): < 10 nM; IC50 (MOLT-4): 0.0062 nM; Ratio [9]: 0.91; IC50 [10]: 3.7 nM; IC50 (HT-29 [11]): 0.08 nM; Growth delay (Mus musculus [14]): 2.8 days; IC50 (U-937): 0.047 nM; GI50 (HCT-116): < 10 nM; IC50 (D3F): 4.4 nM; GI50 [5]: 13 nM; Growth delay (Mus musculus [15]): 7 days; GI50 (MCF7): < 10 nM; GI50 [6]: 15 nM; Ratio [12]: 47.1; Growth delay (Mus musculus [16]): 2.4 days; GI50 (HT-29 [7]): < 10 nM; GI50 (SK-OV-3): < 0.01 µM
Cc1cccc2nc3cccc(C(=O)NCCCCN4CCN(CCCCNC(=O)c5cccc6nc7cccc(C)c7nc56)CC4)c3nc12,0.34,96,1.1,0.5,0.5,
Cc1cccc2nc3cccc(C(=O)NCCCNCCNCCCNC(=O)c4cccc5nc6cccc(C)c6nc45)c3nc12,35,740,1.7,0.4,1.3,GI50 (CAKI-1): 1000 nM; GI50 (HCT-116): 21 nM; GI50 [5]: 524 nM; GI50 (MCF7): 24 nM; GI50 [6]: 8030 nM; GI50 (HT-29 [7]): 27 nM; GI50 (SK-OV-3): 8.89 µM
Cc1ccc(Cl)c2nc3cccc(C(=O)NCCNCCNCCNC(=O)c4cccc5nc6c(Cl)ccc(C)c6nc45)c3nc12,10,37,0.6,0.4,0.8,
Cc1ccc(C)c2nc3c(C(=O)NCCNCCNCCNC(=O)c4cccc5nc6c(C)ccc(C)c6nc45)cccc3nc12,3.9,8.3,0.6,0.5,0.6,Growth delay (Mus musculus [13]): 2.4 days; Growth delay (Mus musculus [17]): 7.8 days; IC50 (MOLT-4): 0.067 nM; Ratio [9]: 0.77; IC50 [10]: 4.5 nM; IC50 (HT-29 [11]): 0.15 nM; Growth delay (Mus musculus [14]): 2.8 days; IC50 (U-937): 0.52 nM; IC50 (D3F): 6.5 nM; Growth delay (Mus musculus [15]): 4.4 days; Growth delay (Mus musculus [18]): 7.5 days; Ratio [12]: 30.3
Cc1cccc2nc3cccc(C(=O)NCCN4CCN(CCNC(=O)c5cccc6nc7cccc(C)c7nc56)CC4)c3nc12,12,2240,11,0.6,0.9,
O=C1c2cccc3cccc(c23)C(=O)N1CCNCCCNCCN1C(=O)c2cccc3cccc(c23)C1=O [ELINAFIDE],11,1.5,0.7,0.3,0.6,IC50 (MOLT-4): 0.037 nM; IC50 (HT-29 [11]): 0.15 nM; IC50 (U-937): 0.34 nM
